Assay results pooled from the literature.
Lines come from different studies, so protocols differ.
Target: Calcium/calmodulin-dependent protein kinase type 1 (CAMK1, Homo sapiens, UniProt Q14012)

SMILES	read-out	mode	method	concentration	measurement	result
COc1ncccc1-c1cnn2ccc(N3CCN(C(=O)OC(C)C)CC3)nc12	binding		competition with immobilised ligand	1 µM	remaining binding	100%
Cn1cncc1[C@@](O)(COc1ccc(C#N)cc1-c1ccc(OC(F)(F)F)cc1)c1ccc(C#N)cc1	cell-free assay		competition with immobilised ligand	1 µM	remaining binding	100%
C#Cc1n[nH]c2c(-c3cn([C@@H](C)c4ccccc4)c(=O)[nH]c3=O)cc(F)cc12	enzyme activity	inhibitor		0.1 µM	inhibition	14.4%
COc1cc(Nc2ncc(F)c(Nc3ccc4c(n3)NC(=O)C(C)(C)O4)n2)cc(OC)c1OC	binding		competition with immobilised ligand	10 µM	inhibition	97%
Cc1nn(C)cc1-c1nc2c(N3CCN(Cc4ccc(Cl)cc4)CC3)c(Cl)cnc2[nH]1	binding		competition with immobilised ligand	1 µM	remaining binding	100%
Cn1cc(-c2cc(F)cc(N3CCn4c(cc5c4CCCC5)C3=O)c2CO)cc(Nc2ccc(N3CCN(C4COC4)CC3)cn2)c1=O	enzyme activity	inhibitor		0.1 µM	inhibition	0%
CC(C)(C)c1cc(C=C(C#N)C#N)cc(Br)c1O	enzyme activity	inhibitor		0.5 µM	remaining activity	97.5%
C#Cc1n[nH]c2c(-c3cn(C(C)c4ccccn4)c(=O)[nH]c3=O)cc(F)cc12 (stereo not shown)	enzyme activity	inhibitor		1 µM	inhibition	-18.7%
N#CC1(c2ccccn2)CCN(Cc2cc(C(=O)O)c(=O)n3ccccc23)CC1	cell-free assay		competition with immobilised ligand	1 µM	remaining binding	76%
O=c1[nH]c2ccccc2n1C1CCN(Cc2ccc(-c3[nH]c4cc5ncnc5cc4nc3-c3ccccc3)cc2)CC1	cell-free assay			0.5 µM	remaining signal	95.1%
